{"source": "ChEMBL document CHEMBL1151420", "about": "(Antimicrob Agents Chemother, 2007)", "key": {"[1]": {"test": "Cmax in horse at 10 mg/kg, iv after 15 mins", "type": "ADME, organism-based, Equus caballus", "design": "dose 10 mg/kg, route intravenous", "settings": "in vivo"}, "[2]": {"test": "Oral bioavailability in horse at 20 mg/kg administered as single dose", "type": "ADME, organism-based, Equus caballus", "settings": "in vivo", "how_it_was_run": "(§1)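 Single 20 mg/kg dose of crushed tablets suspended in 100 ml tap water, given by nasogastric tube and flushed with at least 200 ml water. Plasma sampled from 20 min to 30 h. Total concentration measured by HPLC-fluorescence (LOQ 50 ng/ml). Noncompartmental analysis; absolute F was calculated against the i.v. data.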"}, "Equus caballus [3]": {"system": "Equus caballus", "test": "fCmax in horse at 10 mg/kg, iv after 1 hr by three-compartmental study", "type": "ADME, organism-based", "design": "dose 10 mg/kg, route intravenous", "settings": "in vivo"}, "Equus caballus [4]": {"species": "Equus caballus", "test": "Renal toxicity in horse assessed as changes in creatinine level", "type": "organism-based", "settings": "in vivo", "how_it_was_run": "(§2)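 Blood was drawn once daily on the day before, the day of, and the day after drug administration. Plasma urea and creatinine were measured to assess kidney function.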"}, "Equus caballus [5]": {"system": "Equus caballus", "test": "fCmax in horse at 20 mg/kg, po administered as single dose", "type": "ADME, organism-based", "design": "dose 20 mg/kg, route oral", "settings": "in vivo", "how_it_was_run": "(§3)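 Horses (six, A–F) were dosed once intragastrically by nasogastric tube with 20 mg/kg of crushed tablets suspended in 100 ml tap water, followed by a ≥200 ml water flush. Heparinized plasma was sampled at 0 and from 20 min to 30 h and stored at –70°C. Unbound drug was isolated by 30 kDa ultrafiltration with ganciclovir internal standard and measured by LC-MS/MS (LOQ 5 ng/ml). Parameters were derived noncompartmentally.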"}, "Equus caballus [6]": {"system": "Equus caballus", "test": "fAUC in horse at 10 mg/kg, iv after 1 hr by three-compartmental study", "type": "ADME, organism-based", "design": "dose 10 mg/kg, route intravenous", "settings": "in vivo"}, "[7]": {"test": "Solubility at pH 2.3 to 9.2", "type": "physicochemical", "settings": "buffer"}, "Equus caballus [8]": {"system": "Equus caballus", "test": "fAUC in horse at 20 mg/kg, po administered as single dose", "type": "ADME, organism-based", "design": "dose 20 mg/kg, route oral", "settings": "in vivo", "how_it_was_run": "as §3"}, "[9]": {"test": "Total mean residence time in horse at 10 mg/kg, iv after 1 hr by two-compartmental study", "type": "ADME, organism-based, Equus caballus", "design": "dose 10 mg/kg, route intravenous", "settings": "in vivo"}, "[10]": {"test": "Free mean residence time in horse at 10 mg/kg, iv after 1 hr by three-compartmental study", "type": "ADME, organism-based, Equus caballus", "design": "dose 10 mg/kg, route intravenous", "settings": "in vivo"}, "Equid alphaherpesvirus 1": {"system": "Equid alphaherpesvirus 1", "test": "Antiviral activity against EHV1 assessed as inhibition of plaque formation", "type": "functional, organism-based"}, "Equus caballus [11]": {"species": "Equus caballus", "test": "Renal toxicity in horse assessed as changes in urea level", "type": "organism-based", "settings": "in vivo", "how_it_was_run": "as §2"}, "[12]": {"test": "Total Cmax in horse at 10 mg/kg, iv after 1 hr by two-compartmental study", "type": "ADME, organism-based, Equus caballus", "design": "dose 10 mg/kg, route intravenous", "settings": "in vivo"}, "[13]": {"test": "Mean residence time in iv dosed adult horse", "type": "ADME, organism-based, Equus caballus", "settings": "in vivo"}, "[14]": {"test": "Plasma concentration in horse at 20 mg/kg, po administered as single dose after 5 hrs", "type": "ADME, organism-based, Equus caballus", "design": "dose 20 mg/kg, route oral", "how_it_was_run": "as §1"}, "[15]": {"test": "Cmax in iv dosed adult horse", "type": "ADME, organism-based, Equus caballus", "design": "route intravenous", "settings": "in vivo"}, "[16]": {"test": "Distribution coefficient, log P of the compound", "type": "physicochemical", "settings": "octanol/water"}}, "data": [{"smiles": "Nc1nc2c(ncn2COCCO)c(=O)[nH]1", "note": "[ACYCLOVIR]", "values": [{"measurement": "Cmax", "setting": "[1]", "value": 46200, "unit": "ng/mL"}, {"measurement": "bioavailability", "setting": "[2]", "value": 2.8, "unit": "%"}, {"measurement": "fCmax", "setting": "Equus caballus [3]", "value": 10.5, "unit": "µg/mL"}, {"measurement": "Activity", "setting": "Equus caballus [4]", "value": "Non-toxic"}, {"measurement": "fCmax", "setting": "Equus caballus [5]", "value": 0.4, "unit": "µg/mL"}, {"measurement": "fAUC", "setting": "Equus caballus [6]", "value": 24.6, "unit": "µg·h/mL"}, {"measurement": "solubility", "setting": "[7]", "value": 1000, "unit": "µg/mL"}, {"measurement": "fAUC", "setting": "Equus caballus [8]", "value": 3.53, "unit": "µg·h/mL"}, {"measurement": "MRT", "setting": "[9]", "value": 5.38, "unit": "h"}, {"measurement": "MRT", "setting": "[10]", "value": 23.1, "unit": "h"}, {"measurement": "EC50", "setting": "Equid alphaherpesvirus 1", "value": 1.7, "unit": "µg/mL"}, {"measurement": "Activity", "setting": "Equus caballus [11]", "value": "Non-toxic"}, {"measurement": "Cmax", "setting": "[12]", "value": 10700, "unit": "ng/mL"}, {"measurement": "MRT", "setting": "[13]", "value": 7.09, "unit": "h"}, {"measurement": "concentration at 5 h", "setting": "[14]", "value": 50, "unit": "ng/mL"}, {"measurement": "Cmax", "setting": "[15]", "value": 10400, "unit": "ng/mL"}, {"measurement": "logP", "setting": "[16]", "value": -1.59}]}, {"smiles": "CC(C)[C@H](N)C(=O)OCCOCn1cnc2c(=O)[nH]c(N)nc21", "note": "[VALACYCLOVIR]", "values": [{"measurement": "fCmax", "setting": "Equus caballus [5]", "value": 4.76, "unit": "µg/mL"}, {"measurement": "fAUC", "setting": "Equus caballus [8]", "value": 14.9, "unit": "µg·h/mL"}]}]}
